Screens from PubChem BioAssay.
NSD2 HMT inh = NSD2 (human) methyltransferase inhibition. 310,000 compounds, 0.54% hits. O96028. NSD2 peptide methylation, AlphaScreen, 120 min. AID 743445. inhibition, % at 12.5 µM; in the data active = inhibition above about 50%
CaV13 ICDI inh = Primary screen for inhibitors of IQ motif and Ca2+-dependent inactivation inhibitor domain binding in CACNA1D, Förster resonance energy transfer in living cells, …; 340,000 compounds, 0.098% hits; inhibition, % at 12.3 µM; HEK cells, CFP/YFP FRET ICDI-IQ, plate reader, 10 min; percent FRET-ratio fall versus neutral wells;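 active = mean replicate inhibition of at least 30% and at least 1% of replicates passing that level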
CASP6 VEID inh = caspase-6 (human) enzyme inhibition | P55212 | purified caspase-6, Z-VEID-R110 cleavage fluorescence | inhibition, % at 12.5 µM | 350,000 compounds, 0.53% hits | AID 686996;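 active = mean inhibition across replicates at least about 35%, with every replicate also reaching that limit, limit read from the data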
GC-B act = GC-B (human) receptor activation | P20594 | HEK293-GC-B cells, CNP EC30, cGMP TR-FRET; 0% at EC30 CNP, 100% saturating CNP | activation, % at 10 µM | 370,000 compounds, 0.11% hits | AID 1920062;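 active = activation at 10 µM reaching about 35% in either raw or pattern-adjusted values, limit read from the data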
Target sequence (P20594 whole entry, looked up): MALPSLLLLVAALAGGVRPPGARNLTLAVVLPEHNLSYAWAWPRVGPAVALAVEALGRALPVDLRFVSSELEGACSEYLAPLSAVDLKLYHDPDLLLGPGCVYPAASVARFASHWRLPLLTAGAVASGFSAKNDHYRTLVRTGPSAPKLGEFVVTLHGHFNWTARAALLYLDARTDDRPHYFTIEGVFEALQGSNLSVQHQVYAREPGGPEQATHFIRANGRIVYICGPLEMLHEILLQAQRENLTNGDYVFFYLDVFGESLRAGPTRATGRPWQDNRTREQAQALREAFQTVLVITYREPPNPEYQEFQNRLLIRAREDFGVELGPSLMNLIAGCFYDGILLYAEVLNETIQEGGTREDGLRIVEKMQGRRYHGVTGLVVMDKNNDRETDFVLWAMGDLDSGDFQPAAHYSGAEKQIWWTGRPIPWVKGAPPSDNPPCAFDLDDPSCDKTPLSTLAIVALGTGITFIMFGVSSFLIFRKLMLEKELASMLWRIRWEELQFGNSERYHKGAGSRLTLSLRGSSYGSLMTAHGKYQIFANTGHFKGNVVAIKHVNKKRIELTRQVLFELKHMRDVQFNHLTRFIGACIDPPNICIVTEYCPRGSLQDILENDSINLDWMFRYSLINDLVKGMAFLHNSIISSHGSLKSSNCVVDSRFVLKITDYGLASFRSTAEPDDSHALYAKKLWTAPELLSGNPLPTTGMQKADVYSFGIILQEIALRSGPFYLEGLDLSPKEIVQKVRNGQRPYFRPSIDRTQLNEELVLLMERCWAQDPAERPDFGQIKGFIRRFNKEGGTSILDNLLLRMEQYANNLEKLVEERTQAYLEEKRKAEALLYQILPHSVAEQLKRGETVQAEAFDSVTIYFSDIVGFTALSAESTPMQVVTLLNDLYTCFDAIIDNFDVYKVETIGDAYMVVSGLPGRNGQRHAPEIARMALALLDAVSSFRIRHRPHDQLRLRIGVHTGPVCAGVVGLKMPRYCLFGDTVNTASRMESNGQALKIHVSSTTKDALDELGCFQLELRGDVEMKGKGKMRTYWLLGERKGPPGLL
GC-A act = GC-A (human) enzyme activation; P16066; HEK293 GC-A cells, cGMP TR-FRET, EC30 ANP; 0% at EC30 ANP, 100% saturating ANP; activation, % at 10 µM; 370,000 compounds, 0.14% hits; in the data active = activation above about 40%
FN deposition inh = fibronectin deposition inhibition. inhibition, % at 12.6 µM. AH1F fibroblasts, Alexa488-fibronectin deposition fluorescence, overnight. 350,000 compounds, 0.086% hits. AID 743247;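 active = mean inhibition across replicates of 30% or more, regardless of how many single replicates reach that level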
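Measured by – fluorescence 485/525 nm · System – AH1F fibroblast monolayer, labelled fibronectin deposition · Amount – 10000 cells per well · Buffer or medium – serum-reduced DMEM (2% serum) · Doses – single dose, pinned · Also added – fluorescent fibronectin at 24 nM final · Schedule – 1 h cell attachment, overnight exposure to compound and label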
Large screens that a line does not name were inactive. Compounds with a hit are over-represented: about 0.99% of the library has one in this group of screens.

CCOC(=O)C(NC(=O)c1ccccc1)(OCC1(CC)COC1)C(F)(F)F (stereo unspecified)	CaV13 ICDI inh 41 (no result: CASP6 VEID inh)
CCC(=O)N(C)C[C@H]1Oc2cc(-c3cncnc3)ccc2S(=O)(=O)N([C@@H](C)CO)C[C@@H]1C	none (no result: NSD2 HMT inh, CaV13 ICDI inh, GC-B act, GC-A act)
Cc1cccc(C)c1NC(=O)c1cc(S(=O)(=O)N2CCC3(CC2)OCCO3)ccc1F	CASP6 VEID inh 65
C[C@H]1CN([C@@H](C)CO)C(=O)c2cccc(NS(=O)(=O)c3cccs3)c2O[C@@H]1CN(C)C(=O)NC1CCCCC1	none (no result: NSD2 HMT inh, CaV13 ICDI inh, GC-B act, GC-A act, FN deposition inh)
COC1=CC(=O)C(C2CC(=O)c3c(O)cc(O)cc3O2)=CC1=O (stereo unspecified)	CASP6 VEID inh 44
COc1cccc2cc(C(=O)N3CC(C)OC(C)C3)c(=O)oc12 (stereo unspecified)	none
Cc1noc(C)c1S(=O)(=O)Nc1ccc2c(c1)C(=O)N([C@@H](C)CO)C[C@H](C)[C@H](CN(C)C(=O)Nc1ccc3c(c1)OCO3)OCCCC[C@H](C)O2	none (no result: NSD2 HMT inh, CaV13 ICDI inh, GC-B act, GC-A act, FN deposition inh)
CNC[C@H]1OCCCC[C@@H](C)Oc2ccc(NC(=O)Nc3ccccc3)cc2C(=O)N([C@@H](C)CO)C[C@@H]1C	none (no result: NSD2 HMT inh, CaV13 ICDI inh, GC-B act, GC-A act, FN deposition inh)
CCCNC(=O)C[C@@H]1C[C@@H]2c3cc(NS(=O)(=O)c4ccc(F)cc4)ccc3O[C@@H]2[C@@H](CO)O1	none (no result: NSD2 HMT inh, CaV13 ICDI inh, GC-B act, GC-A act)
Cc1csc(NC(=O)CSc2nncn2C)n1	none (no result: CASP6 VEID inh, FN deposition inh)
CN1C(=O)c2cc(NC(=O)c3ccc(F)c(F)c3)ccc2OC[C@H]2O[C@H](CC(=O)O)CC[C@H]21	none (no result: NSD2 HMT inh, CaV13 ICDI inh, CASP6 VEID inh, GC-B act, GC-A act)
O=C(C[C@H]1CC[C@H](NC(=O)CCN2CCCCC2)[C@@H](CO)O1)NCc1ccc(Cl)c(Cl)c1	none (no result: NSD2 HMT inh, CaV13 ICDI inh, GC-B act, GC-A act)
NC(=O)c1ccc(NC(=O)COC(=O)/C=C/c2ccc(Br)o2)cc1	CASP6 VEID inh 80.2 (no result: FN deposition inh)
COc1ccccc1CNC(=O)C[C@H]1C[C@H]2c3cc(NS(C)(=O)=O)ccc3O[C@H]2[C@H](CO)O1	none (no result: NSD2 HMT inh, CaV13 ICDI inh, GC-B act, GC-A act)
COc1ccccc1CN(C)C[C@H]1OCc2ccccc2-c2c(n(C)c3ccccc23)C(=O)N([C@@H](C)CO)C[C@@H]1C	none (no result: NSD2 HMT inh, CaV13 ICDI inh, GC-B act, GC-A act)
Cc1ccc(CNC(=O)CS(=O)Cc2nc(-c3ccccc3C)oc2C)cc1 (stereo unspecified)	GC-B act 111 (no result: NSD2 HMT inh)
COCCN(CCOC)C(=O)c1sc2nc(-c3ccccc3)cn2c1C	none (no result: CASP6 VEID inh)
Cc1ccc(C)c(S(=O)(=O)/N=C2\C=C(NS(=O)(=O)c3ccccc3)C(=O)c3ccccc32)c1	NSD2 HMT inh 96.9
O=c1cc(-c2ccccc2)oc2cc(O)c(O)c(O)c12	CASP6 VEID inh 44 (no result: NSD2 HMT inh, CaV13 ICDI inh, FN deposition inh)
O=C1c2ccccc2[C@@H]2C[C@@H](O)[C@H](Nc3cccc4ccccc34)CCN12	CASP6 VEID inh 39 (no result: NSD2 HMT inh, FN deposition inh)
Cc1noc(C)c1NC(=O)N(C)C[C@H]1OCCCC[C@@H](C)Oc2ccc(NC(=O)NC3CCCCC3)cc2C(=O)N([C@@H](C)CO)C[C@H]1C	none (no result: NSD2 HMT inh, CaV13 ICDI inh, GC-B act, GC-A act)
Cn1cnc([N+](=O)[O-])c1S(=O)(=O)Nc1ccccc1	CASP6 VEID inh 42
Cc1c(/C=N\NC(=O)C2(C)CC2(Cl)Cl)cnn1C (stereo unspecified)	none (no result: CASP6 VEID inh, FN deposition inh)
CCOCCCNC(=S)N1CCCN(c2nc3cc(C)c(C)cc3cc2C#N)CC1	CaV13 ICDI inh 94
CCN(CC)c1cc(Cl)c2nonc2c1N	none
O=C(C[C@H]1CC[C@@H](NS(=O)(=O)c2ccc(F)cc2)[C@@H](CO)O1)NC1CCC1	none (no result: NSD2 HMT inh, CaV13 ICDI inh, GC-B act, GC-A act)
NC(=S)NC1CC2CC1C1C=CCC21 (stereo unspecified)	none
CC(=O)Nc1c(S(=O)(=O)c2ccccc2)c2nc3ccccc3nc2n1Cc1ccccc1	none (no result: CaV13 ICDI inh, CASP6 VEID inh, FN deposition inh)
CN(C)S(=O)(=O)N1C(=O)c2ccccc2C1=O	none
COc1ccc(CN(C)C(=O)c2ccc(OCC(=O)Nc3cccc(C(F)(F)F)c3)c(OC)c2)c(OC)c1	CASP6 VEID inh 57
CNC(=O)c1ccccc1NC(=O)C1CC(=O)N(C(C)C)C1 (stereo unspecified)	CASP6 VEID inh 66.4
COCCN1C=C(C(=O)OC)C(c2ccc(Cl)cc2)C(C(=O)OC)=C1	CaV13 ICDI inh active
CO[C@@H](CN(C)C(=O)c1ccccc1F)[C@@H](C)CN([C@H](C)CO)S(=O)(=O)c1ccccc1	none (no result: NSD2 HMT inh, CaV13 ICDI inh, GC-B act, GC-A act)
Cc1ccc(NC(=O)COc2cccc(/C=C3\SC(=S)N(CCC(=O)O)C3=O)c2)cc1Cl	CASP6 VEID inh 42
CNNC(=S)NC1CC2CC1C1C=CCC21 (stereo unspecified)	CaV13 ICDI inh 41.3
CC(=O)Nc1sc2c(c1-c1nc3ccccc3s1)CCCNC2	GC-B act 34 (no result: CaV13 ICDI inh, CASP6 VEID inh, FN deposition inh)
O=C(Cc1cccnc1)N[C@@H]1CC[C@H](CCNS(=O)(=O)c2ccccc2Cl)O[C@@H]1CO	none (no result: NSD2 HMT inh, CaV13 ICDI inh, GC-B act, GC-A act)
COC(=O)c1ccc(COc2cc([N+](=O)[O-])cc3cccnc23)o1	CASP6 VEID inh 38
N#Cc1c(NC(=O)c2ccc([N+](=O)[O-])o2)sc2c1CCC2	CASP6 VEID inh 59.1 (no result: NSD2 HMT inh)
O=C(COC(=O)c1cccs1)Nc1cccc(S(=O)(=O)NC2=NCCCCC2)c1	none (no result: FN deposition inh)
O=C(O)C1=C(C(=O)O)C2C=CC1C2	CASP6 VEID inh 52.5
Cc1c(C(N)=O)sc2nc(-c3ccccc3)cn12	GC-B act 74 (no result: NSD2 HMT inh, CASP6 VEID inh)
O=C(C[C@H]1C[C@@H]2c3cc(NC(=O)NC4CCCC4)ccc3O[C@@H]2[C@H](CO)O1)NCC1CC1	none (no result: NSD2 HMT inh, CaV13 ICDI inh, GC-B act, GC-A act)
O=C(Cc1nnc(NC(=O)c2ccccc2)s1)N/N=C\c1ccc(O)c(O)c1	NSD2 HMT inh 68
